# Measured values taken from PubChem BioAssay AID652260 (The Scripps Research Institute Molecular Screening Center, 2013).
# Out of some 3,500 compounds screened, about 1,000 (29%) were called active.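 The calls were made as follows: active = activation above its plate's cutoff, the mean activation of tested wells plus 3 SD (cut at about 7.9% in these data); inactive = the rest.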 Only a sample is shown.
# Test: SMARCA2 (BRM) function activators, confirmation, cell-based, luminescence, triplicate (AID 652260)
# Conditions: MG213 cells, MMTV-luciferase with dexamethasone, overnight, at 9.1 µM, stronger effect = higher value, DMSO wells 0%, reference activator 100%, MG213 cells expressing E1A, Rb sequestered
# In short: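 Assay system: MG213 MMTV-luciferase reporter cells; Quantity: 600 cells in each well; Incubation: compound exposure 24 h at 37 °C after 1-day dexamethasone priming; Read-out basis: % activation relative to DMSO and positive-control wells; Measured by: OneGlo luminescence, 15 min room-temperature incubation; Benchmarks: DMSO wells as low control, reference activator compound as high.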
row,SMILES,activation
1,CCOc1cc(NC(=S)NCCCOC)c(OCC)cc1NC(=O)c1ccco1,-1.02% (inactive)
2,O=C(NC1CCCC1)C(=O)c1c[nH]c2ccccc12,4.82% (inactive)
3,COc1ccc(/C(N)=N/OC(=O)Oc2ccccc2)cc1,-2.89% (inactive)
4,Cc1ccc(NC(=O)C(=O)NCc2ccco2)c(C)c1,0.78% (inactive)
5,Cc1ccccc1C1=N/C(=C/c2cccnc2)C(=O)O1,0.02% (inactive)
6,CC(C)C[C@H]1CNC(=O)C(=O)N1C[C@H]1CCCN1C[C@H](Cc1ccc(O)cc1)N1C[C@H](CC(C)C)N(CC2CCCCCC2)C(=O)C1=O,-0.79% (inactive)
7,CCCn1c(=O)c2ccccc2n2c(SCC(=O)/C(C#N)=C(\C)N)nnc12,3.09% (inactive)
8,Cc1cc(-c2n[nH]c(=S)n2/N=C/C(Br)=C/c2ccccc2)n[nH]1,2.39% (inactive)
9,COc1cc(/C=N/NC(=O)c2ccccc2)ccc1OS(=O)(=O)c1ccccc1,3.32% (inactive)
10,Cc1ccc(N/C=C/C(=O)c2ccccc2)cc1C,0.64% (inactive)
11,CCN(CC)C(=O)CSc1nnc(-c2cccc(OC)c2)o1,8.07% (active)
12,CCCSC(=S)NC1CCS(=O)(=O)C1 (stereo not drawn),-0.53% (inactive)
13,CCC(=O)Nc1ccc2nn(-c3ccc(F)cc3)nc2c1,11.7% (active)
14,C=CC(=O)OCCOCCOCCOCCOC(=O)C=C,7.95% (active)
15,O=C(Nc1nnc(CCc2ccccc2)s1)C1CCCO1 (stereo not drawn),1.02% (inactive)
16,COc1ccc(N=C(C)c2sc3ccccc3c2O)cc1,9.34% (active)
17,COc1ccc2nc(/N=C(\N)NC(=O)Nc3ccccc3)nc(C)c2c1,2.85% (inactive)
18,CC(C)(C)C(=O)CSc1nc2ccccc2o1,6.81% (inactive)
19,COC(=O)c1sc(-c2ccc(C(C)(C)C)cc2)cc1NC(=O)/C=C/C(=O)O,-3.23% (inactive)
20,CC1CCCCN1C(=S)NCc1ccccc1 (stereo not drawn),0.99% (inactive)
21,O=C(CSc1nc2ccccc2[nH]1)c1cccs1,2.82% (inactive)
22,O=C(O)c1cccc(N=NN2CCCCCC2)c1,12.5% (active)

row,SMILES,activation
1,COc1ccc(C(CNC(=O)c2ccc(S(=O)(=O)Nc3ccccc3F)cc2)N(C)C)cc1 (stereo not drawn),0.35% (inactive)
2,Cc1cccc(CSc2ccc(-c3cccs3)nn2)c1,7.87% (active)
3,Cc1cc2oc3ccc(NCCC4CCCN4C)cc3c(=O)c2cc1C (stereo not drawn),5.48% (inactive)
4,O=C(O)c1ccc(COc2c(F)c(F)cc(F)c2F)o1,-2.71% (inactive)
5,Cn1cc(/C=C/C(=O)N2CCCC(C(=O)c3ccc(C(F)(F)F)cc3)C2)cn1 (stereo not drawn),1.67% (inactive)
6,Cc1ccnc(NC(=O)C2CCN(S(=O)(=O)c3c(C)c(C)cc(C)c3C)CC2)c1,-0.54% (inactive)
7,COc1ccccc1C1=Nc2cccc3cccc(c23)N1,2.63% (inactive)
8,Cc1cc(C)n2nc(CNS(=O)(=O)c3c(F)c(F)c(F)c(F)c3F)nc2n1,19.1% (active)
9,CC(=O)Nc1ccc(Nc2c3ccccc3nc3ccccc23)cc1,43% (active)
10,Cc1ccc(Nc2nc(Cl)c(C=O)s2)cc1,-3.27% (inactive)
11,CN(C)CCNC(=O)c1ccc(Cl)c2cc3ccccc3nc12,-13.7% (inactive)
12,CC(=O)Oc1ccc(C(=O)Nc2nccs2)cc1,6.25% (inactive)
13,COc1ccc(S(=O)(=O)NC(C)C(=O)N2CCCCCC2)cc1 (stereo not drawn),-2.64% (inactive)
14,Cc1c(NC(=O)CSc2cccc3cccnc23)c(=O)n(-c2ccccc2)n1C,-8.3% (inactive)
15,O=C(Nc1ccc2c(c1)CCC2)c1ccc(Br)s1,10.8% (active)
16,Cc1ccc(NC(=O)c2cc3ccccc3o2)cc1,10.6% (active)
17,FC(F)(F)c1cccc(-c2nc3ccccc3n2C(c2ccccc2)c2nc3ccccc3[nH]2)c1 (stereo not drawn),3.9% (inactive)
18,C1=C(CCNc2ncnc3c2cnn3-c2ccccc2)CCCC1,3.15% (inactive)
19,O=C(Nc1cc(=O)[nH]c2ncnn12)c1ccccc1Cl,3.68% (inactive)
20,O=C1/C(=C\c2ccc([N+](=O)[O-])cc2)CS(=O)(=O)C/C1=C/c1ccc([N+](=O)[O-])cc1,-15.7% (inactive)
21,CCN(CC)C(=O)c1sc2nc(-c3ccccc3)ccc2c1N,9.6% (active)
